The values below come from ChEMBL document CHEMBL3232870, “Discovery of 3-(4-methanesulfonylphenoxy)-N-[1-(2-methoxy-ethoxymethyl)-1H-pyrazol-3-yl]-5-(3-methylpyridin-2-yl)-benzamide as a novel glucokinase activator (GKA) for the treatment of type 2 diabetes mellitus” (Bioorg Med Chem, 2014).

SMILES strings stand for the structures.

For assay [1], the target named is T1, Hexokinase-4 (Homo sapiens) (UniProt P35557).
T1 sequence (whole entry): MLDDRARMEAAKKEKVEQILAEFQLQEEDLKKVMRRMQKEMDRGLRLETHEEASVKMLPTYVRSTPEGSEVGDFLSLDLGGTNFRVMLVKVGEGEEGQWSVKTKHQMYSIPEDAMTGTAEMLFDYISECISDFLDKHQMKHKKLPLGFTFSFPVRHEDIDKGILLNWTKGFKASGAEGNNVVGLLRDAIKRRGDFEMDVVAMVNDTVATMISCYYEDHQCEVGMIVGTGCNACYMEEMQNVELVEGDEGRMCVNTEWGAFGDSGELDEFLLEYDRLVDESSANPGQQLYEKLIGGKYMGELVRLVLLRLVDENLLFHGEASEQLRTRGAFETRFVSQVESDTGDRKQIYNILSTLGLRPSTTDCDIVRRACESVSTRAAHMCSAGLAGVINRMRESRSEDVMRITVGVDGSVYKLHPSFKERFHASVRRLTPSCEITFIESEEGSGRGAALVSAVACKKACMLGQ
Description: Activity of recombinant human pancreatic glucokinase assessed as glucose half-maximal saturation concentration. The gist of the method: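 Purified recombinant human pancreatic glucokinase coupled enzymatic assay, compounds in DMSO. Buffer: HEPES pH 7.4, KCl, MgCl2, DTT, ATP, NADP, G6PDH. Half-saturation glucose concentration S0.5 was reported. Values are means of three duplicate runs.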

Another assay has as its system Mus musculus. Nature of the assay: Antidiabetic activity in po dosed C57BL/J6 mouse assessed as reduction of glucose AUC preincubated for 30 mins followed by glucose challenge measured after 30 to 180 mins by oral glucose tolerance test.

In the case of `CCCNCc1csc(NC(=O)c2cc(Oc3ccc(S(C)(=O)=O)cc3)cc(-c3ncccc3C)c2)n1`, the S50 in assay [1] stood at 4.51 mM.

Regarding `Cc1cccnc1-c1cc(Oc2ccc(S(C)(=O)=O)cc2)cc(C(=O)Nc2nc(CC(=O)NC3CC3)cs2)c1`, the S50 in assay [1] was 1.78 mM.

Regarding `C#CCNCc1csc(NC(=O)c2cc(Oc3ccc(S(C)(=O)=O)cc3)cc(-c3ncccc3C)c2)n1`, the S50 in assay [1] came out at 2.21 mM.

Regarding `COCC(C)NCc1csc(NC(=O)c2cc(Oc3ccc(S(C)(=O)=O)cc3)cc(-c3ncccc3C)c2)n1` (centres undefined), the S50 in assay [1] worked out at 2.27 mM.

As for `Cc1cccnc1-c1cc(Oc2ccc(S(C)(=O)=O)cc2)cc(C(=O)Nc2nc(CN3CCOCC3)cs2)c1`, the S50 in assay [1] was 3.24 mM.

As for `Cc1cccnc1-c1cc(Oc2ccc(S(C)(=O)=O)cc2)cc(C(=O)Nc2ccn(C)n2)c1`, in assay [1], the S50 worked out at 3.89 mM.

Take `CCNC(=O)Cc1csc(NC(=O)c2cc(Oc3ccc(S(C)(=O)=O)cc3)cc(-c3ncccc3C)c2)n1`: in assay [1], the S50 was 4.35 mM.

As for `Cc1cccnc1-c1cc(Oc2ccc(S(C)(=O)=O)cc2)cc(C(=O)Nc2ncc(F)s2)c1`, in assay [1], the S50 turned out to be 1.95 mM.

For `COCCN(CCOC)Cc1csc(NC(=O)c2cc(Oc3ccc(S(C)(=O)=O)cc3)cc(-c3ncccc3C)c2)n1`, the S50 in assay [1] is 5.43 mM.

Consider `Cc1cccnc1-c1cc(Oc2ccc(S(C)(=O)=O)cc2)cc(C(=O)Nc2ccn(CCN3CCOCC3)n2)c1`, for which, in assay [1], the S50 was determined as 3.54 mM.

For the compound `COC(CNCc1csc(NC(=O)c2cc(Oc3ccc(S(C)(=O)=O)cc3)cc(-c3ncccc3C)c2)n1)OC`, the S50 in assay [1] was found to be 0.57 mM.

Regarding `Cc1cccnc1-c1cc(Oc2ccc(S(C)(=O)=O)cc2)cc(C(=O)Nc2nc(CN3CCN(C)CC3)cs2)c1`, in assay [1], the S50 came out at 3.44 mM.

Turning to `Cc1cccnc1-c1cc(Oc2ccc(S(C)(=O)=O)cc2)cc(C(=O)Nc2nc(CNC(C)C)cs2)c1`, the S50 in assay [1] was determined as 3.98 mM.

Regarding `Cc1cccnc1-c1cc(Oc2ccc(S(C)(=O)=O)cc2)cc(C(=O)Nc2nccs2)c1`, the S50 in assay [1] was 2.01 mM.

Regarding `COCCOCn1ccc(NC(=O)c2cc(Oc3ccc(S(C)(=O)=O)cc3)cc(-c3ncccc3C)c2)n1`, in assay [1], the S50 came out at 2.33 mM. The Activity result in the assay on Mus musculus was “Dose-dependent effect”.

For the compound `CCN(CC)Cc1csc(NC(=O)c2cc(Oc3ccc(S(C)(=O)=O)cc3)cc(-c3ncccc3C)c2)n1`, in assay [1], the S50 was found to be 5.79 mM.

In the case of `COCCN(C)Cc1csc(NC(=O)c2cc(Oc3ccc(S(C)(=O)=O)cc3)cc(-c3ncccc3C)c2)n1`, the S50 in assay [1] worked out at 4.56 mM.

For the compound `Cc1cccnc1-c1cc(Oc2ccc(S(C)(=O)=O)cc2)cc(C(=O)Nc2nc(CN3CCNCC3)cs2)c1`, in assay [1], the S50 is 3.08 mM.
